In ChEMBL document CHEMBL3351969, “Chalcone based azacarboline analogues as novel antitubulin agents: design, synthesis, biological evaluation and molecular modelling studies” (Eur J Med Chem, 2014):
Structures can show the parent of a compound that is named as a salt. Calls of active or inactive are those of the source. The rule behind the calls is not given here.

Key:
[1] = system: THP-1; test: Cytotoxicity against human THP1 cells assessed as growth inhibition at 50 uM after 48 hrs by sulforhodamine B assay; format: functional; conditions: for inhibition of growth at 50 µM: THP-1, 48 h, read-out: GI
Method in brief: (§1)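 Single-point SRB screen at 50 µM. Cells were seeded and grown 24 h at 37°C in a CO2 incubator, then exposed to compound in complete medium for 48 h. Cells were fixed with 50% TCA for 1 h at 4°C, water-washed, and stained with 0.4% SRB in 1% acetic acid for 30 min. After 1% TCA washes, dye was dissolved in Tris-HCl (0.01 M, pH 10.4) and OD read at 540 nm.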

[2] = system: COLO 205; test: Cytotoxicity against human COLO205 cells assessed as growth inhibition at 50 uM after 48 hrs by sulforhodamine B assay; format: functional; conditions: for inhibition of growth at 50 µM: COLO 205, 48 h, read-out: GI; method in brief: as §1
[3] = (§2) Cytotoxicity against human HCT116 cells assessed as growth inhibition at 50 uM after 48 hrs by sulforhodamine B assay; format: functional; conditions: HCT-116, 48 h, read-out: GI; method in brief: as §1
[4] = system: COLO 205; test: Cytotoxicity against human COLO205 cells assessed as growth inhibition after 48 hrs by sulforhodamine B assay; format: functional, cell-based; conditions: COLO 205, 48 h
Method in brief: (§3)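 SRB growth assay with compound dilutions over several concentrations. Cells were pre-grown 24 h at 37°C in a CO2 incubator, then exposed for 48 h. Cells were fixed with 50% TCA (1 h, 4°C) and stained with 0.4% SRB in 1% acetic acid for 30 min. Bound dye was solubilised in 0.01 M Tris-HCl (pH 10.4) and read at 540 nm. Percent inhibition versus untreated (blank-subtracted) was used to calculate IC50.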

[5] = Cytotoxicity against human HCT116 cells assessed as growth inhibition after 48 hrs by sulforhodamine B assay; format: functional, cell-based; conditions: HCT-116, 48 h; method in brief: as §3
[6] = system: A549; test: Cytotoxicity against human A549 cells assessed as growth inhibition at 50 uM after 48 hrs by sulforhodamine B assay; format: functional; conditions: for inhibition of growth at 50 µM: A549, 48 h, read-out: GI; method in brief: as §1
[7] = system: THP-1; test: Cytotoxicity against human THP1 cells assessed as growth inhibition after 48 hrs by sulforhodamine B assay; format: functional, cell-based; conditions: THP-1, 48 h; method in brief: as §3
[8] = molecular target: Tubulin; test: Inhibition of tubulin (unknown origin) polymerization after 1 hr by spectrophotometry; format: protein-complex assay, Homo sapiens
Method in brief: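 Kit tubulin (10 mg in 1 mL general tubulin buffer plus 10 µL of 100 mM GTP) was held at 4°C. Compounds came from a 100 µM DMSO stock diluted to 50, 25 and 10 µM (pre-assay dilutions). Compound was pre-warmed in plate wells 2 min at 37°C before adding tubulin diluted in polymerization buffer (general buffer, glycerol buffer, GTP).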

[9] = system: THP-1; test: Disruption of microtubule organization in human THP1 cells at 5 uM after 48 hrs by immunofluorescence technique; format: cell-based
Method in brief: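 THP-1 cells were exposed to 1 µM paclitaxel or 5 µM test agent for 48 h, alongside untreated controls. Microtubules and unassembled tubulin were immunostained (green) and DNA was stained with DAPI. Microtubule organisation was examined by confocal microscopy.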

[10] = system: HCT-116; test: as §2; format: functional; method in brief: as §1
[11] = system: THP-1; test: Disruption of microtubule organization in human THP1 cells at 1 uM after 48 hrs by immunofluorescence technique; format: cell-based
[12] = system: A549; test: Cytotoxicity against human A549 cells assessed as growth inhibition at 1 uM after 48 hrs by sulforhodamine B assay; format: functional; conditions: A549, 48 h, read-out: GI
[13] = Cytotoxicity against human HCT116 cells assessed as growth inhibition at 1 uM after 48 hrs by sulforhodamine B assay; format: functional; conditions: HCT-116, 48 h, read-out: GI
[14] = system: THP-1; test: Cytotoxicity against human THP1 cells assessed as growth inhibition at 1 uM after 48 hrs by sulforhodamine B assay; format: functional; conditions: THP-1, 48 h, read-out: GI
[15] = system: COLO 205; test: Cytotoxicity against human COLO205 cells assessed as growth inhibition at 1 uM after 48 hrs by sulforhodamine B assay; format: functional; conditions: COLO 205, 48 h, read-out: GI

Compound	inhibition of growth at 50 µM [1] [%]	inhibition of growth at 50 µM [2] [%]	inhibition of growth at 50 µM [3] [%]	IC50 [4] [µM]	IC50 [5] [µM]	inhibition of growth at 50 µM [6] [%]	IC50 [7] [µM]	growth inhibition (GI) [10]	growth inhibition (GI) [6]	growth inhibition (GI) [2]	further results
CC(=O)n1c2cccc(Cl)c2c2cc(-c3cccc4ccccc34)nnc21	65	40	44	18	15.7	18	14.1	–	–	–	–
COc1cc(-c2cc3c4ccccc4n(C(C)=O)c3nn2)cc(OC)c1OC	99	89	86	4.15	2.89	20	1.13	–	–	–	IC50 [8]: 2.41 µM; Activity [9]: Active
COc1ccc(-c2cc3c4c(Cl)cccc4n(C(C)=O)c3nn2)cc1	60	39	36	18.2	16.9	14	14.9	–	–	–	–
CC(=O)n1c2ccccc2c2cc(-c3ccc[nH]3)nnc21	78	68	72	7.23	6.14	12	4.28	–	–	–	–
CC(=O)n1c2cccc(Cl)c2c2cc(-c3ccc(Br)cc3)nnc21	15	10	–	–	–	–	–	inactive	inactive	–	–
CC(=O)n1c2ccccc2c2cc(-c3ccccc3)nnc21	71	64	66	8.11	7.77	10	5.75	–	–	–	–
CC(=O)n1c2ccccc2c2cc(-c3ccc4ccccc4c3)nnc21	89	82	81	5.76	4.44	–	2.41	–	inactive	–	IC50 [8]: 8.91 µM
CC(=O)n1c2cccc(I)c2c2cc(-c3ccc4ccccc4c3)nnc21	25	–	–	–	–	–	–	inactive	inactive	inactive	–
CC(=O)n1c2cccc(Br)c2c2cc(-c3ccccc3)nnc21	27	–	–	–	–	–	–	inactive	inactive	inactive	–
COc1ccc(-c2cc3c4c(Cl)cccc4n(C(C)=O)c3nn2)cc1OC	71	54	49	17.2	15.8	–	13.8	–	inactive	–	–
CC(=O)n1c2cccc(Br)c2c2cc(-c3ccc(Cl)cc3)nnc21	–	–	–	–	–	–	–	inactive	inactive	inactive	growth inhibition (GI) [1]: inactive
CC(=O)n1c2cccc(I)c2c2cc(-c3cccc4ccccc34)nnc21	29	–	–	–	–	–	–	inactive	inactive	inactive	–
COc1ccc(-c2cc3c4ccccc4n(C(C)=O)c3nn2)cc1OC	90	82	80	5.69	4.4	12	2.33	–	–	–	IC50 [8]: 4.92 µM
CC(=O)n1c2cccc(I)c2c2cc(-c3ccc(Br)cc3)nnc21	–	–	–	–	–	–	–	inactive	inactive	inactive	growth inhibition (GI) [1]: inactive
CC(=O)n1c2cc(Br)cc(Br)c2c2cc(-c3ccc4ccccc4c3)nnc21	26	–	–	–	–	–	–	inactive	inactive	inactive	–
CC(=O)n1c2cccc(I)c2c2cc(-c3ccccc3)nnc21	20	–	–	–	–	–	–	inactive	inactive	inactive	–
COc1ccc(-c2cc3c4c(I)cccc4n(C(C)=O)c3nn2)cc1	22	9	–	–	–	–	–	inactive	inactive	–	–
COc1ccc(-c2cc3c4ccccc4n(C(C)=O)c3nn2)cc1	81	72	72	6.63	5.23	10	3.45	–	–	–	–
CC(=O)n1c2cc(Br)cc(Br)c2c2cc(-c3ccccc3)nnc21	21	–	–	–	–	–	–	inactive	inactive	inactive	–
CC(=O)n1c2cccc(Cl)c2c2cc(-c3ccc([N+](=O)[O-])cc3)nnc21	14	–	–	–	–	–	–	inactive	inactive	inactive	–
CC(=O)n1c2cccc(Cl)c2c2cc(-c3ccc4ccccc4c3)nnc21	68	41	45	17.6	16.2	19	14	–	–	–	–
CC(=O)n1c2cccc(Br)c2c2cc(-c3ccc([N+](=O)[O-])cc3)nnc21	–	–	–	–	–	–	–	inactive	inactive	inactive	growth inhibition (GI) [1]: inactive
CC(=O)n1c2ccccc2c2cc(-c3cccc4ccccc34)nnc21	89	83	80	5.74	4.36	–	2.39	–	inactive	–	IC50 [8]: 8.97 µM
CC(=O)O[C@H]1C(=O)[C@@]2(C)[C@H]([C@H](OC(=O)c3ccccc3)[C@]3(O)C[C@H](OC(=O)[C@H](O)[C@@H](NC(=O)c4ccccc4)c4ccccc4)C(C)=C1C3(C)C)[C@]1(OC(C)=O)CO[C@@H]1C[C@@H]2O [PACLITAXEL]	–	–	–	–	–	–	–	–	–	–	Activity [11]: Active; inhibition of growth at 1 µM [12]: 70%
CC(=O)n1c2cccc(I)c2c2cc(-c3ccc([N+](=O)[O-])cc3)nnc21	–	–	–	–	–	–	–	inactive	inactive	inactive	growth inhibition (GI) [1]: inactive
CC(=O)n1c2cc(Br)cc(Br)c2c2cc(-c3ccc(F)cc3)nnc21	–	–	–	–	–	–	–	inactive	inactive	inactive	growth inhibition (GI) [1]: inactive
CC(=O)n1c2ccccc2c2cc(-c3cccs3)nnc21	76	69	71	7.15	6.17	10	4.31	–	–	–	–
COc1cc(-c2cc3c4c(Cl)cccc4n(C(C)=O)c3nn2)cc(OC)c1OC	77	59	66	17	15.7	–	13.4	–	inactive	–	–
COc1cccc2c1C(=O)c1c(O)c3c(c(O)c1C2=O)C[C@@](O)(C(=O)CO)C[C@@H]3O[C@H]1C[C@H](N)[C@H](O)[C@H](C)O1 [DOXORUBICIN HYDROCHLORIDE]	–	–	–	–	–	–	–	–	–	–	inhibition of growth at 1 µM [13]: 66%; inhibition of growth at 1 µM [14]: 71%; inhibition of growth at 1 µM [15]: 72%
CC(=O)n1c2cccc(Br)c2c2cc(-c3ccc(Br)cc3)nnc21	–	–	–	–	–	–	–	inactive	inactive	inactive	growth inhibition (GI) [1]: inactive
